Beta apoptosis: beta cell apoptosis inhibition; INS-1E cytokine-induced death, ATP luminescence, 48 h; percent of positive-control rescue, neutral wells zero; protection from apoptosis, % (concentration not given with the values); AID 435005; 0.8% of 300,000 active;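 active means Every replicate reaches about 75%, or at least half do and their mean reaches it too, limit read from the data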;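 further: higher means more ATP so stronger rescue from cytokine killing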
NR3A LBD binder: modulates the human NR3A ligand-binding domain; NR3A LBD differential scanning fluorimetry, Tm shift; 0% = protein alone, 100% = glycine-bound protein; Tm shift relative to glycine control, % at 25 µM; 2.5% of 340,000 active; AID 1259313;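 active means melting temperature shift of at least 10% of the positive control shift, at one fixed dose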
T cruzi inh: T. cruzi replication inhibition. 1.4% of 300,000 active. T. cruzi beta-gal in NIH3T3, luminescence, 90 h. inhibition, % (concentration not given with the values);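 active means mean inhibition across valid replicates above about 55%, limit read from the data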;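 further: signal also drops with host cell toxicity which is not excluded here; higher percent means less beta-gal luminescence so fewer parasites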
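Incubation – ≥90 h infection period, 3 h prior cell attachment · System – NIH/3T3 fibroblasts plus reporter T. cruzi · Doses – compound pinned at 50 nL/well, DMSO · Read-out basis – percent inhibition of parasite-derived β-gal signal · Signal – luminescent β-galactosidase signal after 60 min lysis · Also added – 5000 T. cruzi trypomastigotes/well · Medium – Low-serum DMEM with 2% FBS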
PREPL inh: inhibitors of human prolyl oligopeptidase-like enzyme PREPL; recombinant PREPL, fluorescence polarization activity-based probe; inhibition, % at 5.96 µM; 0.68% of 320,000 active; in the data active means inhibition above about 43%
Target sequence (Q4J6C6 whole entry, looked up): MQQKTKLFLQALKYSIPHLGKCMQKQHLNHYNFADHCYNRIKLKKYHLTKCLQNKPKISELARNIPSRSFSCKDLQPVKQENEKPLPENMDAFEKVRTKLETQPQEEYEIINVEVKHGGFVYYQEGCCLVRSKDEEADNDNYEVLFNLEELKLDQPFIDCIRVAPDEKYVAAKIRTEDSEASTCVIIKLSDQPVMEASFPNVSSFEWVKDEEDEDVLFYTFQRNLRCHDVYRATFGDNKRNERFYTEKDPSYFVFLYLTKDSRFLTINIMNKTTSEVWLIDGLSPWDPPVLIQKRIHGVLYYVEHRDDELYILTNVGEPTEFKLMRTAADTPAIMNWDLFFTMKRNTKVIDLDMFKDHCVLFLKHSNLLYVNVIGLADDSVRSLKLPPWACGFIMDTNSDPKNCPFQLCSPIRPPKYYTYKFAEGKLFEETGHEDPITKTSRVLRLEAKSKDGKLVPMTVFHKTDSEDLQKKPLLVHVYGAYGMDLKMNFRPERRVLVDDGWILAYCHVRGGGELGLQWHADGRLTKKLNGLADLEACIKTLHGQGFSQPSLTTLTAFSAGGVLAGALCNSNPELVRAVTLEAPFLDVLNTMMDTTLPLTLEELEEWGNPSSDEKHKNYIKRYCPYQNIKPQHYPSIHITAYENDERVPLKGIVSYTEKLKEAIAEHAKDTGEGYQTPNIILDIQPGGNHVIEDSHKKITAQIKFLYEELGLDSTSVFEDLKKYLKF
CHOP inhibitor: CHOP inhibition in unfolded protein response; CHO-K1 CHOP-promoter luciferase, tunicamycin-induced, 15-18 h; inhibition, % at 10 µM; 3.8% of 220,000 active; AID 2732;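 active means compounds that reduced the stress-induced luciferase reporter signal by more than about 70% of percent inhibition, limit read from the data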
CSC inhib: blocks cancer stem cells. cancer stem cell-like cells viability, luminescence. inhibition, % at 7.5 µM. 1.1% of 300,000 active. AID 2717; in the data active means inhibition above about 75%; tested in HMLE shEcad cells
A number is an active result; 0 = inactive; ? = inconclusive; - = no result given. Most compounds without a hit are left out; they make up all but 6.7% or so of the library.

SMILES	Beta apoptosis	NR3A LBD binder	T cruzi inh	PREPL inh	CHOP inhibitor	CSC inhib
COc1ccc(C(=O)Nc2ccc(S(=O)(=O)N3CCOCC3)cc2)cc1[N+](=O)[O-]	0	34.7	0	0	-	0
O=C(Nc1ccc(-c2cn3ccsc3n2)cc1)c1ccc(F)c(S(=O)(=O)N2CCOCC2)c1	0	25	0	0	0	0
CC(CC(=O)NC1CCCCC1)S(=O)(=O)c1ccc2c(c1)NC(=O)CO2 (stereo unspecified)	0	0	0	0	-	0
Cc1ccc(S(=O)(=O)N2CCC(C(=O)Nc3ncccc3O)CC2)cc1	0	0	-	0	-	0
O=C(CSc1nnc(Cc2ccccc2)o1)Nc1ccc(N2CCOCC2)cc1	0	0	-	0	-	0
CC1CN(c2ccc([N+](=O)[O-])c(NCCOc3ccc(Cl)cc3)c2)CC(C)N1 (stereo unspecified)	0	0	0	-	-	108
CCC(C)C(=O)Nc1nc(-c2ccc3c(c2)NC(=O)CO3)cs1 (stereo unspecified)	0	0	0	0	0	0
O=C(Nc1ccc(NC(=O)c2ccccc2F)cc1)c1cccs1	0	22	-	0	-	0
CC1=NN(c2ccccc2)C(=O)/C1=C/c1ccc[nH]1	0	17	0	0	0	0
Cc1cc(C(=O)Nc2ccc(Nc3ccccc3)cc2)ccc1[N+](=O)[O-]	0	12	0	0	-	0
COc1ccc2c(c1)C(C)=CC(C)(C)N2S(=O)(=O)c1ccc(Br)cc1	0	0	67	0	0	0
Cc1cccn2c(=O)c3cc(C#N)c(=O)n(Cc4cccnc4)c3nc12	-	19	-	-	-	-
Cc1ccccc1COc1cccc(/C=N/NC(=O)c2nnn(-c3nonc3N)c2C)c1	0	0	0	0	-	0
O=C(c1ccccc1F)N1CCN(C(=O)C2CC2)CC1	-	0	0	0	-	0
CCOC(=O)N1CCN(C(=O)c2cc(COc3ccc4ncccc4c3)on2)CC1	0	0	0	0	0	0
Cc1ccc(Cn2nc(C)c(NC(=O)c3cc(-c4ccco4)on3)c2C)cc1	0	0	0	0	0	0
O=c1[nH]c2ccccc2cc1CN(Cc1ccco1)S(=O)(=O)c1ccccc1	0	0	0	0	-	-
O=C(Nc1ccc(S(=O)(=O)NC2=NCCCCC2)cc1)c1cc(S(=O)(=O)N2CCOCC2)ccc1F	0	22	0	0	-	0
Cc1cc(C(=O)COc2ccc(-c3nnco3)cc2)c(C)n1Cc1ccccc1	0	0	0	0	0	-
C=CCn1c(=O)c(C(=O)Nc2ccccc2C)c(O)c2ccccc21	-	0	0	-	-	-
c1ccc(Nc2nc(NCc3ccco3)c3ccccc3n2)cc1	81	0	0	0	0	0
O=C(NC(=S)N(Cc1ccccc1)Cc1ccccc1)C1CCCCC1	0	0	0	0	0	0
COc1cc(/C=N/NC(=O)c2ccncc2)ccc1OCC(=O)Nc1ccccc1	0	0	0	0	-	0
CCC(C)[C@H](NS(=O)(=O)c1ccc(F)cc1Br)C(=O)OC (stereo partly specified)	-	0	-	-	-	-
FC(F)(F)COc1nc(N/N=C/c2cccnc2)nc(N2CCCCC2c2ccccn2)n1 (stereo unspecified)	0	0	59	0	0	0
SMILES	Beta apoptosis	NR3A LBD binder	T cruzi inh	PREPL inh	CHOP inhibitor	CSC inhib
O=C(CSc1nc2ccccc2o1)Nc1nc2ccccc2s1	0	0	0	0	0	0
Cc1ccccc1-n1c(=O)n(Cc2ccco2)c(=O)c2[nH]cnc21	0	0	0	0	-	0
Cc1ccc2oc(/N=C(\N)NC(=O)C(C)(C)C)nc2c1	0	0	0	0	86	0
C=C(C)CNC(=S)N/N=C/C1=CCC2CC1C2(C)C (stereo unspecified)	0	0	0	0	84	0
CCN(CC(=O)NCc1cccs1)C(=O)C(c1ccccc1)c1ccccc1	0	0	0	0	-	-
COc1cccc(N(C(=O)Cn2nnc(-c3cccs3)n2)C(C(=O)NC(C)C)c2ccc(C)o2)c1 (stereo unspecified)	0	0	0	0	93	0
COc1ccccc1N1C(C)=CC(=C(C#N)c2nc3ccccc3s2)C=C1C	128	0	?	0	0	0
CC(CCc1ccccc1)NC(=O)COC(=O)C12CC3CC(CC(Br)(C3)C1)C2 (stereo unspecified)	0	0	0	0	0	0
O=C(Cn1ncc(Cl)c(Cl)c1=O)c1ccc2c(c1)OCCO2	113	0	-	0	-	112
Cc1[nH]c2ccccc2c1C(=O)CSc1nc2ccccc2[nH]1	0	19	0	0	0	0
COCCN(CCOc1cc(C)cc(C)c1)Cc1ccc(Cl)cc1	0	0	0	0	-	0
O=C(CCCSc1nc2ccccc2[nH]1)N1CCN(c2ccc([N+](=O)[O-])cc2)CC1	0	0	0	0	73	0
CN1C(=O)C(=O)/C(=C(/O)c2ccccc2)C1c1ccc([N+](=O)[O-])cc1 (stereo unspecified)	-	0	0	0	-	-
c1ccc(Oc2nc(-c3ccccn3)nc3ccccc23)cc1	0	0	65	0	0	0
O=C(CN1CCN(c2ccccc2)CC1)Nc1cccc(C(F)(F)F)c1	0	0	0	0	79	0
Cc1cccc(N2CCN(C(=O)Cn3cccc3C(=O)c3ccccc3)CC2)c1C	0	0	0	0	71	0
COc1ccc(CC(=O)Nc2nc(-c3cccc([N+](=O)[O-])c3)cs2)cc1	0	0	0	0	80.4	0
O=C(Nc1sc2c(c1C(=O)c1ccc(Cl)cc1)CCCC2)c1cccnc1	0	0	0	0	79	-
COc1ccc(-c2nnc(SCC(=O)N3CCCC3=O)n2N)cc1OC	0	18.8	-	0	-	0
CCOC(=O)c1ccc(NC(=O)c2ccc3c(c2)C(=O)N(Cc2cccnc2)C3=O)cc1	0	0	0	0	-	0
Cc1c(C(=O)N/N=C/c2cccc(O)c2)nnn1-c1nonc1N	0	12	0	0	-	0
COc1ccc(C(=O)Nc2ccc(S(=O)(=O)N3CCN(C)CC3)cc2)cc1[N+](=O)[O-]	-	0	0	0	-	-
CCN1CCN(c2c(Cl)cccc2NC(=O)c2cc3ccccc3o2)CC1	0	0	0	0	-	0
NC(=O)c1ccsc1NC(=O)COC(=O)c1ccc(Cl)c(N)c1	0	23	0	0	-	0
CC(C)C(=O)NC(=S)/C=C1/N(C)c2ccccc2C1(C)C	109.1	0	0	0	0	0
CCOC(=O)c1c(NC(=O)COC)sc(C(C)=O)c1C	0	0	0	0	0	0
COc1ccc2c(CC(=O)Nc3ccc(OC)c(S(=O)(=O)N4CCOCC4)c3)coc2c1	0	0	0	0	0	0
O=C1NN(c2cccc(Br)c2)C(=O)/C1=C\c1ccc(O)cc1	0	15	0	0	-	108
Cc1c(Cl)c([N+](=O)[O-])nn1CCCC(=O)Nc1cc(Oc2ccccc2)cc([N+](=O)[O-])c1	0	18	0	0	0	0

Assay outcomes from PubChem.
